# Measurements taken from PubChem BioAssay AID651952 (The Scripps Research Institute Molecular Screening Center, 2012).
# Screen size: about 2,400 compounds; about 940 (39%) were called active. A selection follows. Unmarked numbers belong to inactive results.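 Rule for the calls: active = inhibition above the plate's mean compound inhibition plus 3 SD, computed per plate (cut at about 22% in these data); inactive = the rest.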
# Experiment: reduced calcium signal in Ga16 cells – fluorescence, CHO-Ga16 cells, counter-screen for TAAR1 agonist project (AID 651952);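 note: 0% = EC80 ATP with DMSO and 100% = DMSO wells without ATP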
# Conditions: CHO-Ga16 ATP-induced calcium, Fluo-8 fluorescence; at 3 µM; active compounds read high
# How it was run: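 System: parental CHO cells stably overexpressing Gα16, lacking hTAAR1; dosing: one dose, 3 µM final; times: 17–24 h seeding, Fluo-8 75 min 37 °C, 30 min RT; measured by: Fluo-8 calcium fluorescence; evaluation: percent inhibition from peak-to-pre-ATP-basal fluorescence ratio, scaled between controls; benchmarks: high control DMSO alone, low control ATP EC80 with DMSO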
row,SMILES,inhibition
1,CCCc1cc(C(=O)Nc2ccc(C(=O)OC)cc2)cs1,11.2%
2,CCCCC(=O)NNC(=S)NC(=O)C(c1ccccc1)c1ccccc1,91% (active)
3,COc1ccc(C(=O)NNC(=S)NC(=O)c2ccccc2)cc1,44.3% (active)
4,C[C@H](NC(=O)c1ccccc1)C(=O)OCC(=O)c1c[nH]c2ccccc12,-1.32%
5,C#CCOc1ccc(/C=C2/C(=O)NN(c3ccccc3)C2=O)cc1OC,9.41%
6,CCc1ccc(-c2nn(-c3ccccc3)cc2CSC(=N)N)cc1,21.2%
7,CN(C)c1ccc(/C=C2\NC(=S)N(Cc3ccccc3)C2=O)cc1,71.1% (active)
8,O=C(O)C1CC=CCC1C(=O)NCCc1ccccc1 (configuration not stated),3.62%
9,COc1cc(OC)c(-n2cc(-c3ccc(Cl)cc3)[nH]c2=O)cc1Cl,47.5% (active)
10,COCCCn1c(Cc2csc(Nc3cccc(Cl)c3)n2)nnc1SCC(=O)OC1CCCCC1,6.89%
11,O=Cc1c(NCCc2cccc(F)c2)c2ccccc2[nH]c1=O,5.51%
12,CCC(c1nnnn1Cc1ccco1)N(CCc1ccccc1)Cc1cc2ccc(OC)cc2[nH]c1=O (configuration not stated),15.3%
13,CCCCc1c(-c2ccc(Br)cc2)ncn1CCc1ccccc1OC,23.5% (active)
14,CSc1nc(N)c(C#N)c(-c2ccccc2Cl)c1C#N,23.4% (active)
15,c1ccc2c(c1)C(=NC1CCCCC1)NC2=NC1CCCCC1,26.3% (active)
16,Cc1ccccc1-c1nc(CS(=O)(=O)CC(=O)N2CCc3ccccc3C2)c(C)o1,18.3%
17,Cc1cc(=O)oc2c(C)c(OCC(=O)NCCN3CCOCC3)ccc12,7.14%
18,COc1cc(OC)cc(C(=O)N[C@H](C(=O)OCC(=O)NC(C)c2ccccc2)C(C)C)c1 (some centres not stated),6.73%
19,CC(=O)Nc1ccccc1Sc1ccc2c3c(cccc13)C(=O)N(c1ccc(C)cc1)C2=O,2.83%
20,c1ccc(Nc2nc(N3CCOCC3)c3ccccc3n2)cc1,28.7% (active)
21,O=C(CCCN=C1NS(=O)(=O)c2ccccc21)OCC(=O)c1ccc(F)c(F)c1,26.1% (active)
22,O=C(Cc1ccc(Cl)cc1)NC(=S)Nc1ccccc1O,92.6% (active)
